Compound activity deposited in PubChem BioAssay by Broad Institute.
Shown are actives, neighbours in structure and some others; about 3.2% of the full set was active somewhere.
Cneo AK release – Cryptococcus neoformans lysis via adenylate kinase release; C. neoformans lysis, adenylate kinase release luminescence, 4 h; normalised: neutral wells 0, clomiphene wells 100; lysis activity, % at 15 µM; AID 651654; hit rate 0.2% among 360,000;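 active = mean lysis activity across replicates of at least 80%, whatever share of replicates individually reach that level; inactive = mean lysis activity below 80%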
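Assay system: log-phase C. neoformans yeast / Quantity: yeast cell density of 5 × 10^6 cells/mL / Medium: fresh YPD growth medium / Compound: single dose / Timing: static 4 h at 37 °C with compound, 1 h detection / Measured by: adenylate kinase release luminescence / Read-out: lysis from increased AK signal / Benchmarks: Clomiphene as positive lysis control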
S100A4 MyoIIA – blocks human S100A4 binding to myosin IIA peptide | P26447 | S100A4/TAMRA-MyoIIA peptide fluorescence polarization | inhibition, % at 10.7 µM | hit rate 0.14% among 360,000;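 active = mean inhibition of at least 70% across replicates, with every replicate also reaching that level; inconclusive = mean inhibition reaches 70% but some replicates fall short; inactive = mean inhibition below 70%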
Target sequence (P26447 whole entry, looked up): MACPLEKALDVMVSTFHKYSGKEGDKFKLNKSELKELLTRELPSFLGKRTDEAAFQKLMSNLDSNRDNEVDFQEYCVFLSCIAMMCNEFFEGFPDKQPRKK
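incubation = readout 5 min after mixing, signal stable up to 60 min | system = S100A4 monomer protein | buffer or medium = HEPES pH 7.2 with CaCl2, KCl, NaCl, DTT, Triton | benchmarks = neutral control DMSO, positive control TFP | also added = fluorescent myosin IIA peptide, 5 nM | compound dosing = one concentration per compound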
DENV2 CPE rescue – DENV2-induced cell death inhibition; DENV2-infected cells, cytopathic effect rescue, plate reader; CPE inhibition, % at 9.99 µM; hit rate 1.7% among 350,000; AID 651640; in the data active = CPE inhibition above about 20%, passing the limit was not always enough; inconclusive = no clear call, values can overlap the other calls; tested in BHK-21 cells
rRNA inh HTS – inhibitors of bacterial rRNA selective over humanized ribosomes | E. coli WT GFP vs humanized-ribosome RFP mutants, fluorescence, 24 h; active compounds read low; DMSO median 0, no signal -100 | hit rate 1.6% among 350,000 | GFP signal change (wild-type ribosome), % (test concentration not listed);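 active = significant combined selectivity score with lowered wild-type GFP, culture density cut under 30%, mutant RFP and density less affected; inactive = any of these conditions unmet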
AF4-AF9 inh – MLL-AF4/AF9 protein interaction inhibition; P42568; AlphaScreen, biotin-AF4 peptide binding to FLAG-AF9; inhibition, % at 10 µM; hit rate 0.47% among 350,000;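 active = every replicate reaching a set inhibition limit, whatever the replicate mean, cut at about 25% in these data; inconclusive = mean inhibition reaches that limit but some replicates miss it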
Target sequence (P42568 whole entry, looked up): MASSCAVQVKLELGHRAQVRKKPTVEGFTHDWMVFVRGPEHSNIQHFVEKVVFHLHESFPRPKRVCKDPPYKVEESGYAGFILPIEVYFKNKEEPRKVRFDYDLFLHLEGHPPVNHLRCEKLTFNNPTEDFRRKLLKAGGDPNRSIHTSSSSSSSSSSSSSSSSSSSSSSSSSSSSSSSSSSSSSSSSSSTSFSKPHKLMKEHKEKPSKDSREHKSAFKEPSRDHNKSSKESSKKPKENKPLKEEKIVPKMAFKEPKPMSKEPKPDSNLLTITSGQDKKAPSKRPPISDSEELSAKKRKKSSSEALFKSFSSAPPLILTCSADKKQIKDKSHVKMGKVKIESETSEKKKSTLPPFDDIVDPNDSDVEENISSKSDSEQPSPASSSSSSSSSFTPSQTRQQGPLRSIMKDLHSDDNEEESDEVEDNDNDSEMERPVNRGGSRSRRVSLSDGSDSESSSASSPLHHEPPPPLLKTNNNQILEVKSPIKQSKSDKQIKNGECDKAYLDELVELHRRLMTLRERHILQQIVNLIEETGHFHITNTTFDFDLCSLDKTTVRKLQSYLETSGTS
PfHsp90 yeast 2 – inhibits growth of yeast expressing Plasmodium falciparum Hsp90 | S. cerevisiae expressing PfHsp90, BacTiter-Glo ATP, 48 h; yeast lacking PDR1 and PDR3 efflux regulators | inhibition, % at 9.4 µM | hit rate 0.32% among 310,000 | AID 504621;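 active = every replicate shows inhibition above about 80%, whatever the replicate mean, limit read from the data; inconclusive = mean inhibition reaches the set limit but some replicate falls short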
Numbers stand for hits; i = inactive; ? = inconclusive; nt = no result shown.

SMILES	Cneo AK release	S100A4 MyoIIA	DENV2 CPE rescue	rRNA inh HTS	AF4-AF9 inh	PfHsp90 yeast 2
CCC(=O)N1C[C@H](C)[C@@H](OC)CN(C)C(=O)c2cc(NC(=O)c3ccc(F)cc3)ccc2OC[C@H]1C	i	i	i	i	i	nt
C[C@H]1CN([C@@H](C)CO)C(=O)c2cccc(NC(=O)CCCCCC(=O)Nc3ccccc3N)c2O[C@@H]1CN(C)C(=O)Nc1ccc(C(F)(F)F)cc1	nt	i	i	i	i	nt
CO[C@@H]1CN(C)C(=O)c2ccc(NC(=O)c3ccc(F)cc3)cc2OC[C@@H](C)N(C(=O)CN(C)C)C[C@@H]1C	nt	nt	nt	i	nt	nt
O=c1nc(-c2ccccc2)c2ccccc2[nH]1	116	nt	nt	nt	nt	i
COc1ccccc1C#Cc1ccc([C@@H]2[C@@H](C#N)N(C(=O)C3CCC3)[C@H]2CO)cc1	i	i	22	i	i	nt
CN(C)/C=C/C(=O)c1ccc(N2CCN(c3ncc(C(F)(F)F)cc3Cl)CC2)cc1	i	nt	nt	nt	nt	108.9
Oc1c(Br)cc(Br)cc1C=Nc1ccc2[nH]ncc2c1	nt	i	i	i	i	i
N#C[C@H]1[C@@H](c2ccc(C3=CCCC3)cc2)[C@@H](CO)N1C(=O)C1CCCC1	i	i	72	i	i	nt
Cc1ccc(NS(=O)(=O)c2cccc(C(=O)NCCCn3ccnc3)c2)cc1	nt	i	i	i	i	i
CC(=O)Oc1ccc2c(=O)c(Oc3ccccc3)c(C)oc2c1OC(C)=O	i	i	i	-17.4	i	i
Cc1cc2c(sc3ccccc32)c(C)n1	i	i	i	-24	i	i
C=CCNC(=O)[C@H]1[C@@H]2C(=O)O[C@@H](c3ccccc3)[C@@H](c3ccccc3)N2[C@@H](c2ccc(OCCO)cc2)[C@]12C(=O)N(C(=O)OCCOC)c1ccc(C#Cc3ccc(OC)cc3)cc12	i	i	23	nt	i	nt
CCN(CCO)c1ccc(N=Nc2cc(C)[nH]n2)cc1	nt	i	i	-21	i	i
C[C@@H]1CN([C@@H](C)CO)C(=O)c2cc(NS(=O)(=O)c3cccs3)ccc2O[C@@H]1CN(C)Cc1ccc(Cl)c(Cl)c1	i	i	i	i	i	nt
C[C@H](CO)N1C[C@H](C)[C@H](CN(C)Cc2cncnc2)Oc2ncc(C#CC(C)(C)O)cc2C1=O	i	i	i	i	i	nt
C[C@@H]1CN([C@H](C)CO)C(=O)c2cccc(NS(=O)(=O)c3cn(C)cn3)c2O[C@H]1CN(C)C(=O)Nc1ccc(F)cc1	i	i	71	i	i	nt
O=[N+]([O-])c1ccc(S(=O)Cc2ccccc2)c([N+](=O)[O-])c1 (configuration not stated)	nt	i	i	i	i	136.8
C[C@@H]1CN([C@H](C)CO)C(=O)Cc2cc(NC(=O)C3CC3)ccc2O[C@@H]1CN(C)CC1CCCCC1	i	i	i	i	i	nt
COCCNc1nc(Nc2ccccc2Cl)c2sccc2n1	i	i	38.0	i	i	nt
CC1(C)CC(c2nc(-c3ccc([N+](=O)[O-])cc3)cs2)CCO1 (configuration not stated)	i	i	i	-41.6	i	i
C[C@H](CO)N1C[C@H](C)[C@@H](CN(C)Cc2ccc3c(c2)OCO3)Oc2ccc(NC(=O)CCCCCC(=O)Nc3ccccc3N)cc2C1=O	nt	i	28	i	i	nt
COc1ccccc1CNC(=O)CCCN1C(=O)COc2ccc(C)cc21	i	nt	nt	nt	nt	i
C[C@@H]1CCCCO[C@@H](CN(C)CC2CCCCC2)[C@@H](C)CN([C@@H](C)CO)C(=O)c2cc(NC(=O)CCC(F)(F)F)ccc2O1	i	nt	30	i	nt	nt
C[C@@H]1CN([C@@H](C)CO)C(=O)c2cccc(NS(=O)(=O)c3ccc(F)cc3)c2O[C@@H]1CN(C)Cc1ccc(C(=O)Nc2ccccc2N)cc1	i	i	i	i	i	nt
CCNC(=O)Nc1ccc2c(c1)C(=O)N(C)[C@H]1CC[C@@H](CC(=O)NCc3ccccc3F)O[C@H]1CO2	i	i	i	i	i	nt
SMILES	Cneo AK release	S100A4 MyoIIA	DENV2 CPE rescue	rRNA inh HTS	AF4-AF9 inh	PfHsp90 yeast 2
CO[C@H]1CN(C)C(=O)c2cc(NC(=O)Nc3ccccc3)ccc2OC[C@@H](C)NC[C@@H]1C	i	i	26	i	i	nt
C[C@@H]1CN([C@H](C)CO)C(=O)c2cc(NC(=O)NC3CCCCC3)ccc2O[C@H]1CN(C)S(=O)(=O)c1cccs1	i	i	i	i	i	nt
CC1(C)OC(=O)C2=C(C[C@@H](C3CC3)O[C@@H]2C2CC2)O1	nt	i	60.8	i	i	nt
O=C(NN1C(=O)/C(=C/c2cccs2)SC1=S)c1ccncc1	nt	i	i	-29.4	i	i
C[C@@H]1CN([C@@H](C)CO)C(=O)CCCn2nncc2CO[C@@H]1CN(C)CC1CCCCC1	i	i	59	i	i	nt
O=C1c2ccccc2C(c2nnnn2-c2ccc3c(c2)OCCO3)N1CCc1ccc(O)cc1 (configuration not stated)	nt	i	i	i	i	nt
CCCN(C)C[C@H]1Oc2ncc(-c3ccccc3F)cc2C(=O)N([C@@H](C)CO)C[C@H]1C	i	i	i	i	i	nt
COc1ccc(NC(=S)NNC(=S)Nc2cccc(C(F)(F)F)c2)cc1	i	i	i	-24.0	i	i
O=S(=O)(c1cccc(F)c1)N1[C@@H]2CNC[C@H]1C2c1ccc(-c2ccccc2)cc1 (some centres not stated)	nt	i	i	i	i	nt
O=C(CC1CC1)N1CC2(C1)[C@H](c1ccccc1)[C@@H](CO)N2Cc1ccccc1	nt	i	i	i	i	nt
C=CCC[C@@H](Cc1ccc(F)cc1)C(=O)OCCNC(=O)[C@@H](CC=C)CC(=O)N[C@@H](CO)Cc1ccccc1	i	i	i	i	i	i
COc1ccc(NC(=O)N(C)C[C@H]2Oc3ccc(NC(=O)Nc4ccc(C(F)(F)F)cc4)cc3CC(=O)N([C@@H](C)CO)C[C@@H]2C)cc1	i	i	i	i	i	nt
O=C(CN1CCCCC1)Nc1ccc(N2CCCCCC2)cc1	nt	i	i	i	31.0	i
CCCN1C[C@@H](C)[C@@H](OC)CN(C)C(=O)c2ccc(NC(=O)c3cnccn3)cc2OC[C@@H]1C	i	i	22.1	i	i	nt
C[C@H]1CN([C@@H](C)CO)C(=O)c2ccccc2-c2ccccc2CO[C@H]1CN(C)Cc1ccccc1C(F)(F)F	nt	i	21.1	i	i	nt
C[C@@H]1CCCCO[C@H](CN(C)Cc2ccncc2)[C@@H](C)CN([C@@H](C)CO)C(=O)c2cc(NC(=O)c3ccccc3)ccc2O1	i	i	i	i	i	nt
COc1ccc(C(=O)N/N=C/c2ccccn2)cc1OC	i	i	i	-29	i	i
Brc1ccc(CNc2ccc3ncccc3c2)cc1	i	i	i	-29.0	i	i
C[C@@H]1CN([C@H](C)CO)C(=O)c2cc(-c3cncnc3)cnc2O[C@H]1CN(C)C(=O)CN1CCOCC1	i	i	i	i	i	nt
N#C[C@@H]1[C@@H](c2ccc(C#CCC3CCCC3)cc2)[C@H](CO)N1C(=O)c1ccccn1	i	i	i	i	i	nt
CC(C)[C@H](NC(=O)C1CCCC1)C(=O)N1CCC[C@H]1C(=O)NCc1ccccc1	nt	i	i	i	nt	nt
O=C(CN1CCOCC1)N[C@@H]1CC[C@@H](CCNC(=O)C2CCCC2)O[C@H]1CO	i	i	i	i	i	nt
CNC[C@H]1Oc2cc(C#CC3(O)CCCC3)ccc2S(=O)(=O)N([C@@H](C)CO)C[C@H]1C	i	i	i	i	i	nt
